In the EternaBench riboswitch data:

Legend:
[1] = tested on: MS2 coat protein; assay: apparent Kd, MS2 coat protein; higher = weaker binding; RNA-MaP array
How it was run: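 For each design, the apparent Kd is the median of binding-curve fits across its clusters. Designs measured on fewer than 10 clusters were dropped. The RNAs were transcribed from sequenced DNA templates on an Illumina sequencing chip and incubated at room temperature, with or without input ligand, with fluorescently labeled MS2 coat protein at 1.5 nM to 3 μM.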

[2] = tested on: MS2 coat protein; assay: apparent Kd, MS2 coat protein; higher = weaker binding; RNA-MaP array; FMN 200 µM where present
How it was run: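 Stalled E. coli RNA polymerase produced the designs on Illumina sequencing-chip clusters. SNAP-549-labelled MS2 coat protein was added from 0.7 or 1.5 nM, doubling to 3 µM, without and then with constant ligand, in 100 mM Tris-HCl pH 7.5, 80 mM KCl, 4 mM MgCl2, BSA, DTT, yeast tRNA and Tween-20. The apparent Kd is the median of filtered per-cluster fits of green signal normalised to red-channel RNA signal and control-cluster median Fmax.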

[3] = designed as: ON switch for theophylline, no ligand
[4] = ligand present: theophylline, designed as: ON switch for theophylline
[5] = designed as: ON switch for flavin mononucleotide, no ligand
[6] = ligand present: flavin mononucleotide, designed as: ON switch for flavin mononucleotide
[7] = designed as: OFF switch for theophylline, no ligand
[8] = ligand present: theophylline, designed as: OFF switch for theophylline
[9] = designed as: OFF switch for flavin mononucleotide, no ligand
[10] = ligand present: flavin mononucleotide, designed as: OFF switch for flavin mononucleotide

CCGCCCUACCGCGAUACCAGUACGGCAGUUAACAUGAGGAUCACCCAUGUGCAAACAUAAUACCCUUGGCAGCGCCUGAAUCCAU
apparent Kd [1, 3]: 17.7 nM
apparent Kd [1, 4]: 17.3 nM

AUGAGUGGCCUGACAUGAGGAUCACCCAUGUCAAAUAAUGCAAGAAGGGACCUUUAUUCAAGGUGUCAGGAUAUUGAUUAAACC
apparent Kd [1, 5]: 15.8 nM
apparent Kd [1, 6]: 12.9 nM

GAUGGAAUAAGAGAUACCAGACACAAUUUAGCAUGUAUAUACAUGAGGAUCACCCAUGUAGUCCCUUGGCAGCUCUGGUUAGUGU
apparent Kd [1, 7]: 26.5 nM
apparent Kd [1, 8]: 26.7 nM

CUCCCACUAUCUGAUACCAGAGGAUAAACGUAGACUGGGAACAUGAGGAUCACCCAUGUCCUCCCUUGGCAGCAGGACUUAUCUC
apparent Kd [1, 7]: 21.9 nM
apparent Kd [1, 8]: 38.3 nM

ACAUGCUCUGAGGAUAUCAAUAAUCCCUAUUACUGAGAAGGCAGCACAUGAGGAUCACCCAUGUGAGGUGAGUC
apparent Kd [1, 9]: 34.5 nM
apparent Kd [1, 10]: 58.8 nM

ACUCGGCAUCAUGAUACCAGAGAGCCCGAGAUGCCUUAACACAUGAGGAUCACCCAUGUACUCCCUUGGCAGCAUCAUGCACUAU
apparent Kd [1, 7]: 19.4 nM
apparent Kd [1, 8]: 24.4 nM

GCAUACAGCAAGAAGGUGGCAUCGACUAUGGCCCAAGGAUAUUGCGGUACUACAUGAGGAUCACCCAUGUGUUCAUGAUUAUAG
apparent Kd [1, 5]: 35.5 nM
apparent Kd [1, 6]: 30.2 nM

CAUGAUAAGUUGGAUACCAGCAUAUGGAACAACAUGAGGAUCACCCAUGUCAAAUGACAUUGCCCUUGGCAGCCACCUACUGUCA
apparent Kd [1, 3]: 20.3 nM
apparent Kd [1, 4]: 11.1 nM

AAACACUCAUAAGGAUAUGCAGCGCUUAGACAUGAGGAUCACCCAUGUGAUGCAGGGAAGUCCCGGCAGAAGGUAAGUAAGUAC
apparent Kd [1, 5]: 14.4 nM
apparent Kd [1, 6]: 13 nM

GUACGGUGAGGAUAUCGUUAAGAUGUGGACAGGCCUACAUACGAGAAGGCACAUGAGGAUCACCCAUGUUCAUA
apparent Kd [1, 9]: 21.5 nM
apparent Kd [1, 10]: 18.8 nM

AUCAGUCUAGAAGGAUAUCAGCCCGAAGCCGAGUGAGAAGGUCUAGACAUGAGGAUCACCCAUGUCACAGCAACUAUCAAGAAC
apparent Kd [1, 9]: 9.74 nM
apparent Kd [1, 10]: 19.1 nM

CUCUAUCAGCAAGGAUAUGGGAGGUGUCGAGUUCCAGAAGGUGCACAUGAGACAUGAGGAUCACCCAUGUUGUGUAGUCCUCGA
apparent Kd [1, 9]: 10.8 nM
apparent Kd [1, 10]: 26.5 nM

CACGCCAGAUCUCAGGAUAUCCCACAUCAAACAUGAGGAUCACCCAUGUGACAUAUAUAGAACAUGGAGAAGGGAGCACAUGCGGC
apparent Kd [1, 5]: 209 nM
apparent Kd [1, 6]: 113 nM

UGCCCUACAUGAGGAUCACCCAUGUACAUAACAUGAGUGCGCAGAAGGUAUGCGUUGAAGAGCCAUAAGGAUAUGCAAACCGUC
apparent Kd [1, 5]: 114 nM
apparent Kd [1, 6]: 71.1 nM

UCAUAUUUACAAGGAUAUCAAUUAUUUAUACAUCCUACAUGAGGAUCACCCAUGUUAAUAUAUUUUGAGAAGGUGUAUUGUCGG
apparent Kd [2, 5]: 32.1 nM
apparent Kd [2, 6]: 31.2 nM

GACGUGUGAGGAUAUGCCGUGCCGGUCCGGAAGGUUCGGGUGCAGAAGGCACAUGAGGAUCACCCAUGUGUAAG
apparent Kd [2, 9]: 23.4 nM
apparent Kd [2, 10]: 32.5 nM

CUUUUGUGAGGAUAUCAGUAGUAAAUAAAUAAAAUUUCUACUGAGAAGGCACAUGAGGAUCACCCAUGUUCCUC
apparent Kd [2, 9]: 38.5 nM
apparent Kd [2, 10]: 220 nM

AUACAUGAGGAUCACCCAUGUUACUGGGUCUAAAUAGAACGUAGAAGGAUGUAUUUACACAUAACAUAGGAUAUACUAUAUAGU
apparent Kd [2, 9]: 153 nM
apparent Kd [2, 10]: 72.8 nM

GAAUGUCGGGUAGGAUAUGACUUGCCACGGAGGUCAGAAGGGCCACGACAUGAGGAUCACCCAUGUACUGUAUUCCUUUUUCAA
apparent Kd [2, 9]: 25.3 nM
apparent Kd [2, 10]: 98.1 nM

UCCGCGCGCGUAGGAUAUACAUGAGGAUCACCCAUGUACCCAUAUGGCUUCCUGAAUCUUGCAAUGUAGAAGGACGCCCGUGGG
apparent Kd [2, 9]: 35.8 nM
apparent Kd [2, 10]: 36.1 nM

GGGUAACAUGAGGAUCACCCAUGUGAGGAUAUCCUAGGGAUGGAAGCCCGGCCAACCAGGAGAAGGUACUAAAG
apparent Kd [2, 9]: 83.2 nM
apparent Kd [2, 10]: 89.7 nM

CAAGGAUACUUAUAAGCUGACAAACCAGAAGGAUGAGCCUCUACAUGAGGAUCACCCAUGUGUUCGUAGGAUAUGGGUCGGAAG
apparent Kd [2, 5]: 11.3 nM
apparent Kd [2, 6]: 31.5 nM

CUGUAUGAUGUAGGAUAUACAAUAAUAUUGUUAGUAGAAGGACAUGAGGAUCACCCAUGUAAAUUAAUUUUAAUUAUUUUUGCG
apparent Kd [2, 9]: 47.2 nM
apparent Kd [2, 10]: 36.6 nM
